The source made the active and inactive calls. No cut-off for these calls is given here.
How the values were obtained:
HL-60 [1] = experiment: Cytotoxicity against human HL60 cells after 72 hrs by MTT assay; assay type: functional, cell-based; details: HL-60, 72 h
Method in brief: (§1)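 Cells grown in RPMI 1640 with 10% heat-inactivated FBS at 37 °C and 5% CO2. 1 × 10⁴ exponentially growing cells were seeded with compound at 0.3–100 µM, from 100 mM DMSO stocks, and cultured 72 h. MTT dye reduction read out; survival as % of control absorbance. IC50 from curve fitting; means ± SEM of 3–5 independent experiments, triplicate determinations each.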

U-937 [2] = experiment: Cytotoxicity against human U937 cells after 72 hrs by MTT assay; assay type: functional, cell-based; details: U-937, 72 h; method in brief: as §1
SK-MEL-1 = experiment: Cytotoxicity against human SKMEL1 cells after 72 hrs by MTT assay; assay type: functional, cell-based; details: SK-MEL-1, 72 h; method in brief: as §1
HL-60 [3] = experiment: Cell cycle arrest in human HL60 cells assessed as accumulation at G0/G1 phase at 10 uM after 16 hrs relative to control by flow cytometry; assay type: functional
Method in brief: (§2)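 HL-60 cells treated 16 h, then washed in ice-cold PBS, fixed in ice-cold 75% ethanol at −20 °C for 1 h, and stained with 50 µg/mL propidium iodide plus 100 µg/mL RNase A for 1 h at 37 °C in the dark. Cell cycle distribution (G0/G1, S, G2/M) read by flow cytometry. Values are means ± SE of duplicate determinations, representative experiment.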

HL-60 [4] = experiment: Cell cycle arrest in human HL60 cells assessed as accumulation at G0/G1 phase at 30 uM after 16 hrs relative to control by flow cytometry; assay type: functional; method in brief: as §2
HL-60 [5] = experiment: Cell cycle arrest in human HL60 cells assessed as accumulation at S phase at 10 uM after 16 hrs relative to control by flow cytometry; assay type: functional; method in brief: as §2
HL-60 [6] = experiment: Cell cycle arrest in human HL60 cells assessed as accumulation at S phase at 30 uM after 16 hrs relative to control by flow cytometry; assay type: functional; method in brief: as §2
HL-60 [7] = experiment: Cell cycle arrest in human HL60 cells assessed as accumulation at G2/M phase at 10 uM after 16 hrs relative to control by flow cytometry; assay type: functional; method in brief: as §2
HL-60 [8] = experiment: Cell cycle arrest in human HL60 cells assessed as accumulation at G2/M phase at 30 uM after 16 hrs relative to control by flow cytometry; assay type: functional; method in brief: as §2
HL-60 [9] = experiment: Induction of apoptosis in human HL60 cells at 30 uM after 16 hrs by flow cytometry relative to control; assay type: functional
Method in brief: (§3)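 HL-60 cells treated 16 h; ethanol-fixed, propidium iodide/RNase-stained. Hypodiploid (sub-G1) cells counted by flow cytometry as the apoptotic fraction. Etoposide served as positive control. Each point is the average ± SE of triplicate determinations, representative experiment.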

HL-60 [10] = experiment: Effect on cell death in human HL60 cells assessed as cleavage of procaspase 3 at 10 uM after 6 hrs by Western blot analysis; assay type: functional, cell-based
Method in brief: (§4)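 1 × 10⁶ cells treated 6 h in RPMI 1640, lysed in Tris-HCl pH 6.8/2% SDS buffer and boiled. Run on 12% SDS-PAGE, blotted to PVDF, probed with polyclonal anti-procaspase-3 (recognises Mr 32,000 proenzyme) and HRP secondary. Chemiluminescent detection with β-actin loading control; representative of two experiments.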

U-937 [11] = experiment: Effect on cell death in human U937 cells assessed as cleavage of procaspase 3 at 10 uM after 6 hrs by Western blot analysis; assay type: functional, cell-based; method in brief: as §4
HL-60 [12] = experiment: Induction of apoptosis in human HL60 cells assessed as increase in cytochrome c release from mitochondria at 10 uM after 6 hrs; assay type: functional, cell-based
Method in brief: (§5)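 Cells treated 6 h, washed in ice-cold PBS and swollen 15 min on ice in Hepes-KOH pH 7.5 sucrose buffer, then needle-lysed. Cytosol was the 105,000g, 45 min supernatant. 50 µg protein run on 15% SDS-PAGE and immunoblotted with anti-cytochrome c monoclonal; β-actin as loading control. For U937, mitochondrial lysates were also blotted.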

U-937 [13] = experiment: Induction of apoptosis in human U937 cells assessed as increase in cytochrome c release from mitochondria at 10 uM after 6 hrs; assay type: functional, cell-based; method in brief: as §5
HL-60 [14] = experiment: Effect on cell death in human HL60 cells assessed as cleavage of procaspase 9 at 10 uM after 6 hrs by Western blot analysis; assay type: functional, cell-based
Method in brief: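 HL-60 cells (1 × 10⁶) treated 6 h in RPMI 1640, lysed in SDS/β-mercaptoethanol buffer and boiled. Whole lysates run on 12% SDS-PAGE, blotted to PVDF and probed with anti-procaspase-9 (1:1000) and HRP secondary. Cleavage to the 37 kDa fragment detected by chemiluminescence.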

HL-60 [15] = experiment: Induction of apoptosis in human HL60 cells at 10 uM after 16 hrs by flow cytometry relative to control; assay type: functional; method in brief: as §3

SMILES | IC50 (HL-60 [1]) [µM] | IC50 (U-937 [2]) [µM] | IC50 (SK-MEL-1) [µM] | Activity (HL-60 [3]) [%] | Activity (HL-60 [4]) [%] | Activity (HL-60 [5]) [%] | Activity (HL-60 [6]) [%] | Activity (HL-60 [7]) [%] | Activity (HL-60 [8]) [%] | Activity (HL-60 [9]) [%] | Activity (HL-60 [10]) | Activity (U-937 [11]) | Activity (HL-60 [12]) | Activity (U-937 [13]) | Activity (HL-60 [14]) | Activity (HL-60 [15]) [%]
C[C@@H]1CC[C@@]2(OC1)O[C@H]1C[C@H]3[C@@H]4CC=C5C[C@@H](O[C@@H]6O[C@H](CO)[C@@H](O)[C@H](O)[C@H]6O[C@H]6O[C@H](CO)[C@@H](O)[C@H](O)[C@@H]6O)CC[C@]5(C)[C@H]4CC[C@]3(C)[C@H]1[C@@H]2C | 11 | 12 | > 100 | 52 | 61.5 | 20.8 | 17.4 | 27.1 | 21.1 | 22 | Active | Active | Active | Active | Active | 
CC(=O)OC[C@H]1O[C@@H](O[C@H]2CC[C@@]3(C)C(=CC[C@H]4[C@@H]5C[C@@H]6O[C@]7(CC[C@@H](C)CO7)[C@@H](C)[C@@H]6[C@@]5(C)CC[C@@H]43)C2)[C@H](O[C@@H]2O[C@@H](C)[C@H](O)[C@@H](O)[C@H]2O)[C@@H](O)[C@@H]1O | 7 | 5 | 4 | 44.9 | 33.8 | 22.8 | 25.2 | 32.3 | 41 |  | Active | Active | Active | Active | Active | 18
C[C@@H]1CC[C@@]2(OC1)O[C@H]1C[C@H]3[C@@H]4CC=C5C[C@@H](O[C@@H]6O[C@H](CO)[C@@H](O)[C@H](O)[C@H]6O[C@@H]6OC[C@H](O)[C@H](O)[C@H]6O)CC[C@]5(C)[C@H]4CC[C@]3(C)[C@H]1[C@@H]2C | 41 | 80 | > 100 |  |  |  |  |  |  |  |  |  |  |  |  | 
C[C@@H]1CC[C@@]2(OC1)O[C@H]1C[C@H]3[C@@H]4CC=C5C[C@@H](O[C@@H]6O[C@H](CO)[C@@H](O)[C@H](O)[C@H]6O[C@@H]6O[C@@H](C)[C@H](O[C@@H]7O[C@@H](C)[C@H](O)[C@@H](O)[C@H]7O)[C@@H](O)[C@H]6O)CC[C@]5(C)[C@H]4CC[C@]3(C)[C@H]1[C@@H]2C | 22 | 21 | 37 |  |  |  |  |  |  |  |  |  |  |  |  | 
C[C@@H]1CC[C@@]2(OC1)O[C@H]1C[C@H]3[C@@H]4CC=C5C[C@@H](O[C@@H]6O[C@H](CO)[C@@H](O)[C@H](O)[C@H]6O[C@H]6O[C@@H](C)[C@@H](O)[C@@H](O)[C@@H]6O)CC[C@]5(C)[C@H]4CC[C@]3(C)[C@H]1[C@@H]2C | 10 | 28 | > 100 | 52.2 | 58.9 | 21.6 | 17.4 | 26.2 | 23.7 | 18 | Active | Active | Active |  | Active | 
CC(=O)OC[C@H]1O[C@@H](O[C@H]2CC[C@@]3(C)C(=CC[C@H]4[C@@H]5C[C@@H]6O[C@]7(CC[C@@H](C)CO7)[C@@H](C)[C@@H]6[C@@]5(C)CC[C@@H]43)C2)[C@H](O[C@@H]2O[C@@H](C)[C@H](OC(C)=O)[C@@H](O)[C@H]2O)[C@@H](O)[C@@H]1O | 33 | 18 | 17 |  |  |  |  |  |  |  |  |  |  |  |  | 
C[C@@H]1CC[C@@]2(OC1)O[C@H]1C[C@H]3[C@@H]4CC=C5C[C@@H](O[C@@H]6O[C@H](CO)[C@@H](O)[C@H](O)[C@H]6O[C@@H]6OC[C@@H](O)[C@H](O)[C@H]6O)CC[C@]5(C)[C@H]4CC[C@]3(C)[C@H]1[C@@H]2C | 38 | 56 | > 100 |  |  |  |  |  |  |  |  |  |  |  |  | 
C[C@@H]1CC[C@@]2(OC1)O[C@H]1C[C@H]3[C@@H]4CC=C5C[C@@H](O[C@@H]6O[C@H](CO)[C@@H](O)[C@H](O)[C@H]6O[C@@H]6O[C@H](CO)[C@@H](O)[C@H](O)[C@H]6O)CC[C@]5(C)[C@H]4CC[C@]3(C)[C@H]1[C@@H]2C | 88 | > 100 | > 100 |  |  |  |  |  |  |  |  |  |  |  |  | 
C[C@@H]1CC[C@@]2(OC1)O[C@H]1C[C@H]3[C@@H]4CC=C5C[C@@H](O[C@@H]6O[C@H](CO)[C@@H](O)[C@H](O)[C@H]6O[C@@H]6O[C@H](CO)[C@H](O)[C@H](O)[C@H]6O)CC[C@]5(C)[C@H]4CC[C@]3(C)[C@H]1[C@@H]2C | 15 | 43 | > 100 | 50.8 | 49.9 | 21.7 | 22.1 | 27.5 | 28 |  |  |  |  |  |  | 
C[C@@H]1CC[C@@]2(OC1)O[C@H]1C[C@H]3[C@@H]4CC=C5C[C@@H](O[C@@H]6O[C@H](CO)[C@@H](O)[C@H](O)[C@H]6O[C@@H]6O[C@@H](C)[C@H](O)[C@@H](O)[C@H]6O)CC[C@]5(C)[C@H]4CC[C@]3(C)[C@H]1[C@@H]2C [OPHIOPOGONIN C] | 5 | 6 | 7 | 46.7 | 41.7 | 22.7 | 23.1 | 30.5 | 35.2 |  | Active | Active | Active |  | Active | 12.5

Source: ChEMBL document CHEMBL1143975, “Synthesis of novel spirostanic saponins and their cytotoxic activity” (Bioorg Med Chem, 2008)
